From publication PMC7745752 (The Journal of General Physiology, 2020)
Changes are numbered by the printed parent chain.

Experiments:
[1] = system: TRPV3 C-terminal double and triple mutants (E682Q, E689Q, D727N combinations); test: cell-based Ca2+ assay; design: species or system mouse; details: pH 7.4 vs pH 5.6
How it was run: (§1)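 Mouse TRPV3 (WT or mutant) was transfected into HEK293 cells in 96-well plates. Cells were loaded with 5 µM Fluo-4/AM, 0.02% Pluronic F-127 and 0.1% BSA in HEPES ECS (pH 7.4) at 37°C for 60 min, with 2 mM probenecid throughout. 2-APB was added once per well in ECS, or in Mes acidic solution giving final pH 5.6. AUC was normalized to the plate maximum, and EC50 at each pH came from a Hill fit.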

TRPV3 E631A = molecular target: T1, TRPV3 E631A (Mus musculus, UniProt Q8K424, E631A); test: whole-cell voltage-clamp recording in transfected HEK293 cells; assay type: cell-based; details: n = 3
T1 sequence (Q8K424 1-791 E631A): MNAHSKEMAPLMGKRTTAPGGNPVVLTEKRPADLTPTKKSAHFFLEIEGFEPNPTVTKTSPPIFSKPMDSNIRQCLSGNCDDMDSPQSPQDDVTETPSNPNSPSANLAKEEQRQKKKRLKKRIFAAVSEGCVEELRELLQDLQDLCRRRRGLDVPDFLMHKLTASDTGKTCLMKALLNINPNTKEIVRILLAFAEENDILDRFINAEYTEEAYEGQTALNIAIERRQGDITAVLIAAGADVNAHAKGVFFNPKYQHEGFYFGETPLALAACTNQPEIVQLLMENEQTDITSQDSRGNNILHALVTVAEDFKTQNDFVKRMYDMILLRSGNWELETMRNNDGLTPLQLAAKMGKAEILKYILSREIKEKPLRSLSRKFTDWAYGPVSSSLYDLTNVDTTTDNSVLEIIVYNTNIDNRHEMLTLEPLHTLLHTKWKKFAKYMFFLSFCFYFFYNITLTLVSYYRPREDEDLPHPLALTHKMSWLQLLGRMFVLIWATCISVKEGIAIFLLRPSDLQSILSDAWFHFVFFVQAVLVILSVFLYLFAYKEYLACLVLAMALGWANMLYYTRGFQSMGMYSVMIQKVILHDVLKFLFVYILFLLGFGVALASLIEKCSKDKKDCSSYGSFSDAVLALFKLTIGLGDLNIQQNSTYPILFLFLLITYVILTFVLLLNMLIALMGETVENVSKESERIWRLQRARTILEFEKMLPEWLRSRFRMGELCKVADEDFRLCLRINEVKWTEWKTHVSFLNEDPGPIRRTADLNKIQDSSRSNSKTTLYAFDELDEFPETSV
How it was run: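 Whole-cell clamp at 22–24°C of HEK293 cells transiently expressing mutant mouse TRPV3. Pipette: 140 mM CsCl, 1 EGTA, pH 7.2. Bath: nominally Ca2+-free. 30 µM 2-APB was perfused at pHe 7.4, then in pH 5.0 Mes-buffered solution. Ramps ran −100 to +100 mV over 200 ms every second from 0 mV holding. Current ratio pHe 5.0/7.4 was taken at ±100 mV.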

[2] = molecular target: T2, TRPV3 E682Q/E689Q/D727N (QQN) (Mus musculus, UniProt Q8K424, D727N/E682Q/E689Q); test: cell-based Ca2+ assay
T2 sequence (Q8K424 1-791 E682Q/E689Q/D727N): T1 sequence (Q8K424 1-791 E631A) with A631E, E682Q, E689Q, D727N
How it was run: as §1

[3] = molecular target: T2, TRPV3 E682Q/E689Q/D727N (QQN); test: whole-cell voltage-clamp recording in transfected HEK293 cells; assay type: cell-based
WT mouse TRPV3 [4] = molecular target: T3, WT mouse TRPV3 (Mus musculus, UniProt Q8K424); test: cell-based Ca2+ assay; details: pH 7.4 vs pH 5.6
T3 sequence (Q8K424 1-791): T1 sequence (Q8K424 1-791 E631A) with A631E
How it was run: as §1

TRPV3 E682Q/D727N = molecular target: T4, TRPV3 E682Q/D727N (Mus musculus, UniProt Q8K424, D727N/E682Q); test: cell-based Ca2+ assay
T4 sequence (Q8K424 1-791 E682Q/D727N): T1 sequence (Q8K424 1-791 E631A) with A631E, E682Q, D727N
How it was run: (§2)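 Ca2+ plate assay with FlexStation in HEK293 cells transiently expressing mutant mouse TRPV3. Fluo-4/AM loading was 5 µM for 60 min at 37°C in pH 7.4 ECS with probenecid; cells were then washed. Agonist was delivered robotically at varied concentrations, each well dosed once. Read-out was ex 494/em 525 nm at 0.67 Hz. AUC was normalized to the plate maximum, and EC50 was obtained by Hill fitting.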

WT mouse TRPV3 [5] = molecular target: T3, WT mouse TRPV3; test: whole-cell voltage-clamp recording in transfected HEK293 cells; assay type: cell-based; details: 300 µM carvacrol; for repeated stimulations needed to approach the maximal response: 30-s applications
How it was run: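 Sensitization by intracellular pH: 300 µM carvacrol was applied repeatedly in whole-cell mode to HEK293 cells expressing mouse TRPV3. External solution was pH 7.4, nominally Ca2+-free. pHi was set to 7.2, 6.5 or 6.0 by CsCl/EGTA pipette solutions. The stimulation reaching maximal response was noted. Temperature was 22–24°C.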

TRPV3 E689Q/D727N = molecular target: T5, TRPV3 E689Q/D727N (Mus musculus, UniProt Q8K424, D727N/E689Q); test: cell-based Ca2+ assay
T5 sequence (Q8K424 1-791 E689Q/D727N): T1 sequence (Q8K424 1-791 E631A) with A631E, E689Q, D727N
How it was run: as §2

| Compound | ratio for 2-APB EC50 values obtained at pH 7.4 and pH 5.6 [1] | 5.0:7.4 pH ratio of 2-APB-evoked current (TRPV3 E631A; +100 mV) | 5.0:7.4 pH ratio of 2-APB-evoked current (TRPV3 E631A; −100 mV) | ratio for 2-APB EC50 values obtained at pH 7.4 and pH 5.6 ([2]; pH 7.4 vs pH 5.6) | delay in current development after the addition of 2-APB ([3]; 5 µM 2-APB, pHe 6.5, nominally Ca2+-free bath) [s] | ratio for 2-APB EC50 values obtained at pH 7.4 and pH 5.6 (WT mouse TRPV3 [4]) | EC50 [2] [µM] | EC50 (TRPV3 E682Q/D727N) [µM] | repeated stimulations needed to approach the maximal response (WT mouse TRPV3 [5]; pHi 6.0, external pH 7.4) | repeated stimulations needed to approach the maximal response (WT mouse TRPV3 [5]; pHi 7.2, external pH 7.4) | decrease of carvacrol-evoked TRPV3 current by pH 5.5 compared with pH 7.4 (WT mouse TRPV3 [5]; presensitized cells, +80 mV, nominally Ca2+-free bath) [%] | stimulation at which the highest level of response was reached ([3]; 300 µM carvacrol, 30-s applications, pHi 7.2, external pH 7.4) | EC50 (TRPV3 E689Q/D727N) [µM] |
| --- | --- | --- | --- | --- | --- | --- | --- | --- | --- | --- | --- | --- | --- |
| NCCOB(c1ccccc1)c1ccccc1 [2-APB, 2-aminoethoxydiphenyl borate] | < 4.6 | 0.98 ± 0.09 | 1.02 ± 0.03 | 0.92 | ~30 | ~15 |  |  |  |  |  |  |  |
| Cc1ccc(C(C)C)cc1O [carvacrol] |  |  |  |  |  |  | 119 ± 7.6 | 197 ± 7.8 | five | ~14 | ~50 | first stimulation | 60.2 ± 3.2 |
